pEC50, pIC50: −log10 of the molar value.
Legend:
[1] = system: Human immunodeficiency virus 2; experiment: Antiviral activity against HIV-2 infected in human MT4 cells measured on day 5 post-infection by trypan blue dye staining-based method; format: functional, cell-based; settings: Human immunodeficiency virus 2, MT4, 120 h
[2] = system: Human immunodeficiency virus 1; experiment: Antiviral activity against HIV-1 infected in human MT4 cells measured on day 5 post-infection by trypan blue dye staining-based method; format: functional, cell-based; settings: Human immunodeficiency virus 1, MT4, 120 h
[3] = Selectivity index, ratio of CC50 for human PHA-stimulated PBMCs to IC50 for CCR5 tropic HIV1 BaL infected in human PHA-stimulated PBMC
[4] = system: Human immunodeficiency virus 1; experiment: Antiviral activity against CXCR4-tropic HIV-1 NL4-3 infected in human TZM-bl cells assessed as inhibition of virus-induced cytopathic effect preincubated with cells for 30 mins followed by viral infection measured after 48 hrs in presence of p-24 HIV-1 Ag by luciferase reporter gene assay; format: functional, cell-based; settings: Human immunodeficiency virus 1, NL4-3, TZM-bl
Summary of the method: (§1)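 TZM-bl cells, 1 × 10^4 per well in DMEM with 10% FBS and 10 mM […], incubated 30 min at 37 °C with compound. Then HIV-1 NL4.3 (X4) or BaL (R5) added at 100 pg p24 Ag per well. After 48 h, cells lysed with luciferase substrate. Tat-induced luminescence read after 10 min dark incubation as a measure of replication.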

[5] = Selectivity index, ratio of CC50 for human TZM-bl cells to EC50 for CCR5 tropic HIV1 BaL infected in human TZM-bl cells; format: toxicity, cell-based; settings: read-out: Ratio CC50/EC50
[6] = Selectivity index, ratio of CC50 for HepG2.2.15 cells to EC50 for HBV ayw1 infected in human HepG2(2.2.15) cells assessed as reduction in viral replication by measuring extracellular viral DNA copy
Summary of the method: (§2)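 HepG2.2.15 cells (two copies of HBV ayw1 genome), 1.5 × 10^4/well in DMEM with 2% FBS and 380 μg/mL G418. After 16–24 h, compound added in triplicate, medium with compound renewed at day 3. Supernatant collected at day 6, Pronase-treated, and extracellular HBV DNA measured by TaqMan qPCR (precore/core) against an HBV DNA standard curve. EC50/EC90 derived; CC50 by MTS uptake.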

[7] = Cytotoxicity against human HepG2.2.15 cells assessed as cell viability by tetrazolium dye uptake assay; format: cell-based, HepG2 2.2.15
Summary of the method: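 HepG2.2.15 cells (two integrated copies of HBV ayw1 genome) were seeded at 1.5 × 10^4 cells/well in DMEM with 2% FBS, 380 μg/mL G418, glutamine, antibiotics and nonessential amino acids. After 16−24 h, medium with various compound concentrations was added in triplicate and renewed on day 3. After 6 days of treatment, viability was read by MTS uptake and CC50 was calculated.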

[8] = system: Human immunodeficiency virus 1; experiment: Antiviral activity against CCR5 tropic HIV1 BaL infected in human TZM-bl cells assessed as inhibition of virus-induced cytopathic effect preincubated with cells for 30 mins followed by viral infection measured after 48 hrs in presence of p-24 HIV-1 Ag by luciferase reporter gene assay; format: functional, cell-based; settings: Human immunodeficiency virus 1, BaL; summary of the method: as §1
[9] = Selectivity index, ratio of CC50 for human HEL cells to EC50 for HCMV Davis strain
Summary of the method: (§3)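 HEL fibroblast monolayers inoculated with 100 CCID50 HCMV (AD-169, Davis) or 20 PFU VZV (TK+ Oka, TK− 07-1). Adsorbed 1–2 h, inoculum removed, then incubated with compound dilutions. HCMV cytopathicity or VZV plaques scored once untreated infected controls reached completion. EC50 is 50% reduction. SI is CC50/EC50, and the potency ratio is the ratio of EC50s.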

[10] = Cytotoxicity against human TZM-bl cells assessed as cell viability by tetrazolium dye assay; format: cell-based
[11] = Selectivity index, ratio of CC50 for human PHA-stimulated PBMC to IC50 for CXCR4-tropic HIV-1 NL4-3 infected in human PHA-stimulated PBMC
Human alphaherpesvirus 3 [12] = experiment: Antiviral activity against thymidine kinase expressing Varicella-Zoster virus Oka strain assessed as inhibition of plaque formation; format: functional; settings: Human alphaherpesvirus 3, strain Oka vaccine; summary of the method: as §3
Human betaherpesvirus 5 [13] = experiment: Antiviral activity against HCMV Davis strain infected in HEL cells assessed as inhibition of virus-induced cytopathic effect; format: functional, cell-based; settings: Human betaherpesvirus 5, Davis; summary of the method: as §3
[14] = system: Human immunodeficiency virus 1; experiment: Antiviral activity against CXCR4-tropic HIV-1 NL4-3 infected in human PHA-stimulated PBMC assessed as inhibition of viral replication by measuring reduction in p24 antigen production preincubated with cells for 30 mins followed by viral infection measured on day 10 post infection in presence of IL-2 by ELISA; format: functional; settings: Human immunodeficiency virus 1, NL4-3
Summary of the method: (§4)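 PBMCs stimulated with 2 μg/mL PHA for 3 days at 37 °C, then 5 × 10^5 cells/ml preincubated 30 min at 37 °C with serial compound dilutions plus 2 ng/mL IL-2. Infected with 1500 pg/well HIV-1 BaL or 500 pg/well other isolates. IL-2 re-added on days 3 and 6. Supernatant p24 Ag measured by ELISA at day 10. EC50 is 50% inhibition of replication.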

Hepatitis B virus [15] = experiment: Antiviral activity against HBV ayw1 infected in human HepG2(2.2.15) cells assessed as reduction in viral replication by measuring extracellular viral DNA copy number after 6 days by real-time qPCR method; format: functional, cell-based; settings: ayw1, HepG2 2.2.15, 144 h; summary of the method: as §2
[16] = Cytotoxic activity against HEL cells assessed as reduction in cell proliferation after 3 days by coulter counting method; format: cell-based; settings: human
Summary of the method: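 HEL cells seeded at 5 × 10^3/well, grown 24 h, then given compound for 3 days at 37 °C. Cell number counted by Coulter counter. CC50 is 50% reduction of proliferation relative to untreated controls, read from graphic plots.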

[17] = Selectivity index, ratio of CC50 for human TZM-bl cells to EC50 for CXCR4-tropic HIV-1 NL4-3 infected in human TZM-bl cells; format: toxicity, cell-based; settings: read-out: Ratio CC50/EC50
[18] = Selectivity index, ratio of CC50 for human HEL cells to EC50 for HCMV AD-169 strain; summary of the method: as §3
[19] = Cytotoxic activity against HEL cells assessed as alteration of cell morphology after 3 days by microscopic method; format: cell-based; settings: human
Summary of the method: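 HEL cells with compound; MCC is the lowest concentration giving microscopically detectable alteration of cell morphology.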

Human alphaherpesvirus 3 [20] = experiment: Antiviral activity against thymidine kinase deficient Varicella-Zoster virus 07-1 infected in HEL cells assessed as inhibition of plaque formation; format: functional, cell-based; settings: Human alphaherpesvirus 3, 07-1, HEL; summary of the method: as §3
Human betaherpesvirus 5 [21] = experiment: Antiviral activity against Human cytomegalovirus AD169 infected in HEL cells assessed as inhibition of virus-induced cytopathic effect; format: functional, cell-based; settings: Human betaherpesvirus 5, AD169, HEL; summary of the method: as §3
[22] = system: Human immunodeficiency virus 1; experiment: Antiviral activity against CCR5 tropic HIV1 BaL infected in human PHA-stimulated PBMC assessed as inhibition of viral replication by measuring reduction in p24 antigen production preincubated with cells for 30 mins followed by viral infection measured on day 10 post infection in presence of IL-2 by ELISA; format: functional; settings: Human immunodeficiency virus 1, BaL; summary of the method: as §4
[23] = Cytotoxicity against human PHA-stimulated PBMC assessed as cell viability by tetrazolium dye assay; format: cell-based
[24] = Selectivity index, ratio of CC50 for HepG2.2.15 cells to EC50 for HBV ayw1 infected in human HepG2(2.2.15) cells assessed as reduction in viral replication by measuring intracellular viral DNA copy
Summary of the method: (§5)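 Run as the HepG2.2.15 6-day assay (triplicate compound, medium with compound renewed at day 3). At the end, total intracellular DNA was isolated from the cells and HBV DNA copy number measured by TaqMan qPCR. EC50/EC90 derived; SI is CC50/EC50.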

Hepatitis B virus [25] = experiment: Antiviral activity against HBV ayw1 infected in human HepG2(2.2.15) cells assessed as reduction in viral replication by measuring intracellular viral DNA copy number after 6 days byr by real-time qPCR assay; format: functional, cell-based; settings: ayw1, HepG2 2.2.15, 144 h; summary of the method: as §5
[26] = system: Human immunodeficiency virus 1; experiment: Selectivity ratio of EC50 for tenofovir-resistant CXCR4-tropic HIV-1 NL4-3 harboring reverse transcriptase K65R mutant infected in human MT4 cells to EC50 for CXCR4-tropic HIV-1 NL4-3 infected in human MT4 cells; format: functional
Summary of the method: (§6)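 MT-4 cells, 1 × 10^4 per well, given compound dilutions and wild-type NL4-3 or K65R NL4-3. Virus titred to give 85–95% cell killing at day 6. Incubated 6 days at 37 °C, 5% CO2. Viability read by XTT at 450/650 nm. EC50 from CPE reduction and toxicity from uninfected drug wells, by four-parameter fit. Fold change is K65R EC50 over wild-type EC50.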

[27] = Cytotoxicity against human MT4 cells assessed as reduction in cell viability after 6 days by XTT tetrazolium dye-based assay; summary of the method: as §6
[28] = system: Human immunodeficiency virus 1; experiment: Antiviral activity against tenofovir-resistant CXCR4-tropic HIV-1 NL4-3 harboring reverse transcriptase K65R mutant infected in human MT4 cells assessed as inhibition of viral replication inhibition of virus-induced cytopathic effect after 6 days by XTT dye based assay; format: functional, cell-based; settings: Human immunodeficiency virus 1, NL4-3, MT4, 144 h; summary of the method: as §6
[29] = system: Human immunodeficiency virus 1; experiment: Antiviral activity against CXCR4-tropic HIV-1 NL4-3 infected in human MT4 cells assessed as inhibition of virus-induced cytopathic effect after 6 days by XTT dye based assay; format: functional, cell-based; settings: Human immunodeficiency virus 1, NL4-3, MT4, 144 h; summary of the method: as §6

| Compound | Ratio CC50/IC50 [3] | Ratio CC50/EC50 [6] | CC50 [7] [nM] | Ratio CC50/IC50 [11] | pIC50 [14] | pEC50 (Hepatitis B virus [15]) | EC90 (Hepatitis B virus [15]) [nM] | pIC50 [22] | CC50 [23] [nM] | Ratio EC50 [26] | CC50 at 144 h [27] [nM] | pEC50 [28] | further results |
| --- | --- | --- | --- | --- | --- | --- | --- | --- | --- | --- | --- | --- | --- |
| Nc1nc(N)c2ncn(C[C@H](CF)OCP(=O)(O)O)c2n1 | – | – | – | – | – | – | – | – | – | – | – | – | pEC50 [1]: 5.34; pEC50 [2]: 5.37 |
| Nc1nc2c(ncn2CC(CF)OCP(=O)(O)O)c(=O)[nH]1 (stereo unspecified) | – | – | – | – | – | – | – | – | – | – | – | – | pEC50 [1]: 5.30; pEC50 [2]: 5.30 |
| CCCCCOC(=O)C[C@H](NP(=O)(CO[C@H](CF)Cn1cnc2c(=O)[nH]c(N)nc21)Oc1ccccc1)C(=O)OCCCCC (stereo partly specified) | 86 | >769 | > 100000 | 374 | 7.52 | 6.89 | 2860 | 6.89 | 11200 | – | – | – | pEC50 [4]: 6.80; selectivity ratio [5]: > 455; pEC50 [8]: 6.66; Ratio CC50/EC50 [9]: <10; CC50 [10]: > 100000 nM; pEC50 (Human alphaherpesvirus 3 [12]): 6.23; pEC50 (Human betaherpesvirus 5 [13]): 5.52; CC50 at 72 h [16]: 27800 nM; selectivity ratio [17]: > 625; Ratio CC50/EC50 [18]: <10; MCC at 72 h [19]: 153 µM; pEC50 (Human alphaherpesvirus 3 [20]): 7.10; pEC50 (Human betaherpesvirus 5 [21]): 5.23 |
| C=C1[C@H](CO)[C@@H](O)C[C@@H]1n1cnc2c(=O)[nH]c(N)nc21.O [ENTECAVIR] | – | >2381 | > 1000 | – | – | > 8.00 | > 1000 | – | – | – | – | – | Ratio CC50/EC50 [24]: >2857; pEC50 (Hepatitis B virus [25]): 9.46; EC90 (Hepatitis B virus [25]): > 1000 nM |
| Nc1ccn([C@@H]2CS[C@H](CO)O2)c(=O)n1 [LAMIVUDINE] | – | >105 | > 2000 | – | – | 7.70 | > 2000 | – | – | – | – | – | Ratio CC50/EC50 [24]: >225; pEC50 (Hepatitis B virus [25]): 8.05; EC90 (Hepatitis B virus [25]): > 2000 nM |
| C[C@H](Cn1cnc2c(N)ncnc21)OCP(=O)(O)O [TENOFOVIR ANHYDROUS] | >18 | – | – | >66 | 6.42 | – | – | 5.85 | > 25000 | >16.7 | > 20000 | 7.00 | pEC50 [4]: 5.40; selectivity ratio [5]: > 14; pEC50 [8]: 5.16; CC50 [10]: > 100000 nM; selectivity ratio [17]: > 25; pEC50 [29]: > 7.22 |
| CC(C)OC(=O)OCOP(=O)(CO[C@H](C)Cn1cnc2c(N)ncnc21)OCOC(=O)OC(C)C.O=C(O)/C=C/C(=O)O [TENOFOVIR DISOPROXIL FUMARATE] | 66 | – | – | 182 | 7.10 | – | – | 6.66 | 14600 | 2.3 | > 20000 | 4.95 | – |
| Cc1cn([C@H]2C[C@H](N=[N+]=[N-])[C@@H](CO)O2)c(=O)[nH]c1=O [ZIDOVUDINE] | – | – | – | – | – | – | – | – | – | 1.3 | > 500 | 8.30 | pEC50 [29]: 8.40 |
